# Test results reported in ChEMBL document CHEMBL3272018, “Synthesis of aziridinylallylaminophosphine oxides and sulfides as potential adjuvant cancer chemotherapeutic agents” (J Med Chem, 1976).
# The source made the active and inactive calls. No cut-off for these calls is given here.
# Experiments:
# L1210 [1] = assay: In vivo antitumor activity against mouse L1210 cells in prognostic scoring system assessed as survival rate at 100 mg/kg administered as single dose; format: functional, organism-based; set-up: dose 100 mg/kg
# Procedure, shortened: (§1)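 L1210 leukaemia in mice, run as an ascites tumour system. Injections were once daily for 9 or 15 days, or as a single dose. Response is the increase in survival time, given as T/C %, treated over untreated controls; a larger value means more activity. Weight change is the treated-group mean minus the control-group mean, in grams.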
# [2] = Toxicity in rat allografted with rat Walker 256 cells intramuscularly; format: organism-based
# L1210 [3] = assay: In vivo antitumor activity against mouse L1210 cells in prognostic scoring system assessed as tumor growth inhibition at 200 mg/kg administered as single dose (reference value: 10.9 g); format: functional; procedure, shortened: as §1
# Musca domestica [4] = assay: Toxicity in male house fly at 1% administered in sugar; format: organism-based; details: in vivo, po
# L1210 [5] = assay: In vivo antitumor activity against mouse L1210 cells in prognostic scoring system assessed as tumor growth inhibition at 100 mg/kg administered as single dose (reference value: 10.9 g); format: functional; procedure, shortened: as §1
# L1210 [6] = assay: In vivo antitumor activity against mouse L1210 cells in prognostic scoring system assessed as tumor growth inhibition at 400 mg/kg administered as single dose (reference value: 10.9 g); format: functional; procedure, shortened: as §1
# L1210 [7] = assay: In vivo antitumor activity against mouse L1210 cells in prognostic scoring system assessed as survival rate at 200 mg/kg administered as single dose; format: functional, organism-based; set-up: dose 200 mg/kg; procedure, shortened: as §1
# L1210 [8] = assay: In vivo antitumor activity against mouse L1210 cells in prognostic scoring system assessed as survival rate at 400 mg/kg administered as single dose; format: functional, organism-based; set-up: dose 400 mg/kg; procedure, shortened: as §1
# W256 [9] = assay: Antitumor activity against rat Walker 256 cells intramuscularly allografted in rat assessed as survival rate at 0.47 mg/kg, qd administered for 5 days; format: functional, organism-based; set-up: dose 0.47 mg/kg
# Procedure, shortened: (§2)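 Rats bearing Walker 256 carcinoma as a solid tumor; lines 1-8 use a cytoxan-resistant Walker 256 subline. Dosed once daily for 5 days. Treated (T) and untreated control (C) groups are compared, and the response is given as T/C percentage, reflecting increase in survival time. Host weight change is the average weight change of the test group minus that of the controls, in grams.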
# W256 [10] = assay: Antitumor activity against rat Walker 256 cells intramuscularly allografted in rat assessed as tumor growth inhibition; format: functional; details: W256, im
# Procedure, shortened: (§3)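 Dosed once daily for 5 days. Response is tumor progression in treated (T) versus untreated control (C) animals, expressed as T/C percentage. Host weight change is reported as the average net weight change of the test group minus that of the controls, in grams.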
# W256 [11] = assay: Antitumor activity against rat Walker 256 cells intramuscularly allografted in rat assessed as tumor growth inhibition at 1 mg/kg, qd administered for 5 days relative to control; format: functional; details: W256, im, 120 h, route intramuscular, read-out: TGI; procedure, shortened: as §3
# W256 [12] = assay: Antitumor activity against rat Walker 256 cells intramuscularly allografted in rat assessed as survival rate at 1.9 mg/kg, qd administered for 5 days; format: functional, organism-based; set-up: dose 1.9 mg/kg; procedure, shortened: as §2
# Rattus norvegicus [13] = assay: Toxicity in rat allografted with rat Walker 256 cells intramuscularly assessed as change in body weight at 1.9 mg/kg, qd administered for 5 days; format: organism-based; set-up: dose 1.9 mg/kg, route intramuscular; details: in vivo, im, 120 h
# Procedure, shortened: (§4)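 Walker 256 carcinoma solid-tumour system in rats (parent line, or the line resistant to cytoxan). Dosing was one injection per day for 5 days. Toxicity was taken as the average net body-weight change of the treated group minus the average net weight change of the untreated tumour-bearing controls, in grams.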
# Rattus norvegicus [14] = assay: Toxicity in rat allografted with rat Walker 256 cells intramuscularly assessed as change in body weight at 1 mg/kg, qd administered for 5 days; format: organism-based; set-up: dose 1 mg/kg, route intramuscular; details: in vivo, im, 120 h; procedure, shortened: as §4
# L1210 [15] = assay: In vivo antitumor activity against mouse L1210 cells in prognostic scoring system assessed as survival rate at 0.75 mg/kg, qd administered for 15 days; format: functional, organism-based; set-up: dose 0.75 mg/kg; procedure, shortened: as §1
# W256 [16] = assay: Antitumor activity against rat Walker 256 cells intramuscularly allografted in rat assessed as tumor growth inhibition at 0.95 mg/kg, qd administered for 5 days relative to control; format: functional; details: W256, im, 120 h, route intramuscular, read-out: TGI; procedure, shortened: as §3
# W256 [17] = assay: Antitumor activity against rat Walker 256 cells intramuscularly allografted in rat assessed as survival rate at 0.95 mg/kg, qd administered for 5 days; format: functional, organism-based; set-up: dose 0.95 mg/kg; procedure, shortened: as §2
# Musca domestica [18] = assay: Toxicity in male house fly assessed as lowest dose required to cause complete sterility administered in food; format: organism-based; details: in vivo, po
# Rattus norvegicus [19] = assay: Toxicity in rat allografted with rat Walker 256 cells intramuscularly assessed as change in body weight at 0.95 mg/kg, qd administered for 5 days; format: organism-based; set-up: dose 0.95 mg/kg, route intramuscular; details: in vivo, im, 120 h; procedure, shortened: as §4
# L1210 [20] = assay: In vivo antitumor activity against mouse L1210 cells in prognostic scoring system assessed as tumor growth inhibition at 0.6 mg/kg administered 9 doses relative to control; format: functional
# L1210 [21] = assay: In vivo antitumor activity against mouse L1210 cells in prognostic scoring system assessed as tumor growth inhibition at 1.65 mg/kg administered 3 doses relative to control; format: functional
# Rattus norvegicus [22] = assay: Toxicity in rat allografted with rat Walker 256 cells intramuscularly assessed as change in body weight at 0.47 mg/kg, qd administered for 5 days; format: organism-based; set-up: dose 0.47 mg/kg, route intramuscular; details: in vivo, im, 120 h; procedure, shortened: as §4
# Rattus norvegicus [23] = assay: Toxicity in rat allografted with rat Walker 256 cells intramuscularly assessed as change in body weight at 0.23 mg/kg, qd administered for 5 days; format: organism-based; set-up: dose 0.23 mg/kg, route intramuscular; details: in vivo, im, 120 h; procedure, shortened: as §4
# [24] = Therapeutic index, ratio of LD50 for rat allografted with rat Walker 256 cells to ED10 for antitumor activity against rat Walker 256 cells intramuscularly allografted in rat; format: cell-based; details: read-out: TI
# Procedure, shortened: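 Therapeutic index is LD50/ED10 in the Walker 256 solid tumour system. ED10 is the dose giving a 10% tumour weight reduction, with values extrapolated from dose-response data.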
# L1210 [25] = assay: In vivo antitumor activity against mouse L1210 cells in prognostic scoring system assessed as […] at 0.37 mg/kg, qd administered for 15 days relative to control; format: functional; details: L1210, 360 h, read-out: TGI
# L1210 [26] = assay: In vivo antitumor activity against mouse L1210 cells in prognostic scoring system assessed as survival rate at 1.5 mg/kg, qd administered for 15 days; format: functional, organism-based; set-up: dose 1.5 mg/kg; procedure, shortened: as §1
# W256 [27] = assay: Antitumor activity against rat Walker 256 cells intramuscularly allografted in rat assessed as survival rate at 1 mg/kg, qd administered for 5 days; format: functional, organism-based; set-up: dose 1 mg/kg; procedure, shortened: as §2
# W256 [28] = assay: Antitumor activity against rat Walker 256 cells intramuscularly allografted in rat assessed as tumor growth inhibition at 1.9 mg/kg, qd administered for 5 days relative to control; format: functional; details: W256, im, 120 h, route intramuscular, read-out: TGI
# Procedure, shortened: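 Walker 256 carcinoma grown as a solid tumour in rats, with one injection daily for 5 days. Response is given as T/C %, the treated-group measure over the untreated-control tumour measure; a smaller value means more activity. Host toxicity is the mean net weight change of treated minus control animals, in grams.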
# L1210 [29] = assay: In vivo antitumor activity against mouse L1210 cells in prognostic scoring system assessed as survival rate at 0.37 mg/kg, qd administered for 15 days; format: functional, organism-based; set-up: dose 0.37 mg/kg; procedure, shortened: as §1
# W256 [30] = assay: Antitumor activity against rat Walker 256 cells intramuscularly allografted in rat assessed as tumor growth inhibition at 0.47 mg/kg, qd administered for 5 days relative to control; format: functional; details: W256, im, 120 h, route intramuscular, read-out: TGI; procedure, shortened: as §3
# W256 [31] = assay: Antitumor activity against rat Walker 256 cells intramuscularly allografted in rat assessed as tumor growth inhibition at 0.23 mg/kg, qd administered for 5 days relative to control; format: functional; details: W256, im, 120 h, route intramuscular, read-out: TGI; procedure, shortened: as §3
# L1210 [32] = assay: In vivo antitumor activity against mouse L1210 cells in prognostic scoring system assessed as survival rate at 3 mg/kg, qd administered for 15 days; format: functional, organism-based; set-up: dose 3 mg/kg; procedure, shortened: as §1
# W256 [33] = assay: Antitumor activity against rat Walker 256 cells intramuscularly allografted in rat assessed as survival rate at 0.23 mg/kg, qd administered for 5 days; format: functional, organism-based; set-up: dose 0.23 mg/kg; procedure, shortened: as §2
# Musca domestica [34] = assay: Toxicity in male house fly assessed as lowest dose required to cause complete sterility administered in sugar; format: organism-based; details: in vivo, po
structure (smiles),measurement,setting,value
C=CCN(c1ccccc1)P(=O)(N1CC1)N1CC1,Activity,L1210 [1],Active
same,LD50,[2],> 300 mg/kg
same,Activity,L1210 [3],10.5 g
same,Activity,Musca domestica [4],Non-toxic
same,Activity,L1210 [5],10.5 g
same,Activity,L1210 [6],10.5 g
same,Activity,L1210 [7],Active
same,Activity,L1210 [8],Active
C=CCN(CC=C)P(=O)(N1CC1)N1CC1C (stereo not given),Activity,W256 [9],Active
same,ED10,W256 [10],0.52 mg/kg
same,inhibition in vivo at 1 mg/kg,W256 [11],2%
same,Activity,W256 [12],Active
same,Activity,Rattus norvegicus [13],-13 g
same,Activity,Rattus norvegicus [14],-9 g
same,Activity,L1210 [15],Active
same,inhibition in vivo at 0.95 mg/kg,W256 [16],0%
same,LD50,[2],7 mg/kg
same,Activity,W256 [17],Active
same,Activity,Musca domestica [18],0.1%
same,Activity,Rattus norvegicus [19],-8 g
same,T/C,L1210 [20],189%
same,T/C,L1210 [21],159%
same,Activity,Rattus norvegicus [22],0 g
same,Activity,Rattus norvegicus [23],-7 g
same,selectivity ratio,[24],13
same,inhibition in vivo at 0.37 mg/kg,L1210 [25],117%
same,Activity,L1210 [26],Active
same,Activity,W256 [27],Active
same,inhibition in vivo at 1.9 mg/kg,W256 [28],0%
same,Activity,L1210 [29],Active
same,inhibition in vivo at 0.47 mg/kg,W256 [30],5%
same,inhibition in vivo at 0.23 mg/kg,W256 [31],30%
same,Activity,L1210 [32],Active
same,Activity,W256 [33],Active
same,Activity,Musca domestica [34],0.25%
